Legend:
[1] = test system: HepG2; experiment: Anticancer activity against human HepG2 cells assessed as cell survival after 48 hrs by MTT assay; format: functional, cell-based; details: HepG2, 48 h
In short: (§1)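 MTT colorimetric assay. MTT was added (4 h, 37 °C), followed by DMSO, and absorbance was read at 570 nm. IC50 is the concentration giving 50% cell survival. Values are the mean ± SD of three independent experiments in triplicate.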

[2] = Anticancer activity against human SMMC7721 cells assessed as cell survival after 48 hrs by MTT assay; format: functional, cell-based; details: SMMC-7721, 48 h; in short: as §1
[3] = Anticancer activity against human SGC7901 cells assessed as cell survival after 48 hrs by MTT assay; format: functional, cell-based; details: SGC-7901, 48 h; in short: as §1
[4] = test system: MGC-803; experiment: Anticancer activity against human MGC803 cells assessed as cell survival after 48 hrs by MTT assay; format: functional, cell-based; details: MGC-803, 48 h; in short: as §1
[5] = Octanol-water partition coefficient, log P of the compound by shake-flask method; format: physicochemical
In short: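 Shake-flask method: the solute was dissolved in octanol and water and its concentration in each phase was measured by HPLC. Log P is the logarithm of the octanol/aqueous concentration ratio.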

[6] = test system: SMMC-7721; experiment: Induction of apoptosis in human SMMC7721 cells assessed as normal cells at 0.5 uM after 48 hrs by annexin V/PI staining based flow cytometry (reference value: 98%); format: functional
[7] = biological target: Telomerase reverse transcriptase (Homo sapiens, UniProt O14746); experiment: Inhibition of telomerase in human MGC803 cell extracts after 24 hrs by TRAP-PCR-ELISA; parameters: species or system MGC-803
In short: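 MGC-803 cells were grown in DMEM with 10% FBS, streptomycin and penicillin at 37 °C, 5% CO2, and 5 × 10^4 cells were seeded and allowed to adhere. Cells were exposed to staurosporine and test agents (60 to 0.0821 […] series) for 24 h, then scraped, washed, lysed in RIPA buffer on ice for 30 min, and spun at 12,000 g for 20 min at 4 °C. Extract (2 µL) was run in a TRAP-PCR-ELISA with anti-DIG peroxidase detection and read at 490 nm. Values are mean ± SD.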

[8] = test system: SMMC-7721; experiment: Induction of apoptosis in human SMMC7721 cells assessed […] cells at 0.5 uM after 48 hrs by annexin V/PI staining based flow cytometry (reference value: 0.434%); format: functional; details: SMMC-7721, 48 h, read-out: Activity
[9] = test system: SMMC-7721; experiment: Induction of apoptosis in human SMMC7721 cells assessed as non-viable cells at 0.5 uM after 48 hrs by annexin V/PI staining based flow cytometry (reference value: 1.56%); format: functional
[10] = test system: SMMC-7721; experiment: Induction of apoptosis in human SMMC7721 cells assessed as necrotic cells at 0.5 uM after 48 hrs by annexin V/PI staining based flow cytometry (reference value: 0%); format: functional
[11] = test system: MGC-803; experiment: Ratio of celastrol IC50 to compound IC50 for human MGC803 cells assessed as cell survival after 48 hrs by MTT assay; format: functional
[12] = test system: HepG2; experiment: Ratio of celastrol IC50 to compound IC50 for human HepG2 cells assessed as cell survival after 48 hrs by MTT assay; format: functional

Telomerase reverse transcriptase, sequence (O14746 whole entry): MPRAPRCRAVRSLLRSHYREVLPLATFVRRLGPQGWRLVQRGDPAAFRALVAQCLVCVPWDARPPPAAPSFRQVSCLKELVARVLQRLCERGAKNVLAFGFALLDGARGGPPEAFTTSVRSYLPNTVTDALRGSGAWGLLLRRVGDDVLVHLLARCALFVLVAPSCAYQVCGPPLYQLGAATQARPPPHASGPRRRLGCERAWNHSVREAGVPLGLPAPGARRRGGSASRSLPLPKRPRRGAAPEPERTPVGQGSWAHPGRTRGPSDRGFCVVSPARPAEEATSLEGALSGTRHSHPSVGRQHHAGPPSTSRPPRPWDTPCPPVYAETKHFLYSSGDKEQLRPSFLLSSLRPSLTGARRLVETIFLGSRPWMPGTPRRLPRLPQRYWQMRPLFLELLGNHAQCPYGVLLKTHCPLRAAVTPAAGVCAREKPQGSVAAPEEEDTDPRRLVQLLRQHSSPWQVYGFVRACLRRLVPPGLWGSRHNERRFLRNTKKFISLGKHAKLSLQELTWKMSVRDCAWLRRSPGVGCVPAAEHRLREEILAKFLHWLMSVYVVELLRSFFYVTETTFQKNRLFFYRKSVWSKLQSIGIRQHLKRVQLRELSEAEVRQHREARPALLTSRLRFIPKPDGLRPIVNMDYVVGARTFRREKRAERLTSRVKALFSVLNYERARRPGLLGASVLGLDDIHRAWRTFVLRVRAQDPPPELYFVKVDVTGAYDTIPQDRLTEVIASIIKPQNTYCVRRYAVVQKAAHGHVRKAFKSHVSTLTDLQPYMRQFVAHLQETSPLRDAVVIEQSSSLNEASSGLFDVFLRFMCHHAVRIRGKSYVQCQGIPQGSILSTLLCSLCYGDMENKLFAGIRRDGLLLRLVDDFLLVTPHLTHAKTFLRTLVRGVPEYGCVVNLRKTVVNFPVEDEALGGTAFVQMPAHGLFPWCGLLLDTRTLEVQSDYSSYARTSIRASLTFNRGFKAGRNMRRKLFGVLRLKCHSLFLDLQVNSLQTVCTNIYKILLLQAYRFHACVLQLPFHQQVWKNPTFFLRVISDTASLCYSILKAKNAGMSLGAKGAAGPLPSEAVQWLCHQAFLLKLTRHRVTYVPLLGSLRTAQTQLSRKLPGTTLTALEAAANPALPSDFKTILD

SMILES	IC50 [1]	IC50 [2]	IC50 [3]	IC50 [4]	logP [5]	Activity [6]	IC50 [7]	viability at 0.5 µM [8]	Activity [9]	Activity [10]	Ratio IC50 [11]	Ratio IC50 [12]
COc1cccc2c1C(=O)c1c(O)c3c(c(O)c1C2=O)C[C@@](O)(C(=O)CO)C[C@@H]3O[C@H]1C[C@H](N)[C@H](O)[C@H](C)O1 [DOXORUBICIN]	0.87 µM	1.22 µM	1.45 µM	1.19 µM	–	–	–	–	–	–	–	–
CC1=C(O)C(=O)C=C2C1=CC=C1[C@@]2(C)CC[C@@]2(C)[C@@H]3C[C@](C)(C(=O)NCCO)CC[C@]3(C)CC[C@]12C	0.61 µM	0.3 µM	0.16 µM	0.39 µM	3.44	37.6%	0.11 µM	13.2%	48%	1.24%	4	6.6
CC1=C(O)C(=O)C=C2C1=CC=C1[C@@]2(C)CC[C@@]2(C)[C@@H]3C[C@](C)(C(=O)NCC(C)O)CC[C@]3(C)CC[C@]12C (stereo partly specified)	0.28 µM	0.61 µM	0.1 µM	1.22 µM	3.49	–	0.34 µM	–	–	–	1.3	14.3
CC1=C(O)C(=O)C=C2C1=CC=C1[C@@]2(C)CC[C@@]2(C)[C@@H]3C[C@](C)(C(=O)N4CCOCC4)CC[C@]3(C)CC[C@]12C	22.7 µM	10.7 µM	8.74 µM	30.7 µM	3.8	–	8.01 µM	–	–	–	–	–
CCCCNC(=O)[C@]1(C)CC[C@]2(C)CC[C@]3(C)C4=CC=C5C(=CC(=O)C(O)=C5C)[C@]4(C)CC[C@@]3(C)[C@@H]2C1	3.07 µM	6.88 µM	4.9 µM	3.55 µM	–	–	–	–	–	–	–	–
CCOC(=O)[C@]1(C)CC[C@]2(C)CC[C@]3(C)C4=CC=C5C(=CC(=O)C(O)=C5C)[C@]4(C)CC[C@@]3(C)[C@@H]2C1	15.2 µM	9.28 µM	11.5 µM	12 µM	4.98	–	18.6 µM	–	–	–	–	–
CNC(=O)[C@]1(C)CC[C@]2(C)CC[C@]3(C)C4=CC=C5C(=CC(=O)C(O)=C5C)[C@]4(C)CC[C@@]3(C)[C@@H]2C1	10.6 µM	7.62 µM	9.38 µM	24.1 µM	3.96	–	15.1 µM	–	–	–	–	–
O=c1[nH]cc(F)c(=O)[nH]1 [FLUOROURACIL]	5.86 µM	4.87 µM	6.12 µM	3.58 µM	–	–	–	–	–	–	–	–
C/C(=C\C(=O)Nc1ccccc1C(=O)O)c1ccc2ccccc2c1	–	–	–	–	–	–	0.41 µM	–	–	–	–	–
CC1=C(O)C(=O)C=C2C1=CC=C1[C@@]2(C)CC[C@@]2(C)[C@@H]3C[C@](C)(C(=O)O)CC[C@]3(C)CC[C@]12C [CELASTROL]	4.01 µM	0.58 µM	0.15 µM	1.55 µM	4.38	–	0.78 µM	–	–	–	–	–
CC1=C(O)C(=O)C=C2C1=CC=C1[C@@]2(C)CC[C@@]2(C)[C@@H]3C[C@](C)(C(=O)N(C)C)CC[C@]3(C)CC[C@]12C	11.2 µM	20 µM	10.5 µM	6.3 µM	4.2	–	21 µM	–	–	–	–	–
CC1=C(O)C(=O)C=C2C1=CC=C1[C@@]2(C)CC[C@@]2(C)[C@@H]3C[C@](C)(C(=O)N4CCN(CCO)CC4)CC[C@]3(C)CC[C@]12C	8.7 µM	1.84 µM	3.81 µM	10.3 µM	3.44	–	2.01 µM	–	–	–	–	–
CC1=C(O)C(=O)C=C2C1=CC=C1[C@@]2(C)CC[C@@]2(C)[C@@H]3C[C@](C)(C(=O)N4CCN(CCN(C)C)CC4)CC[C@]3(C)CC[C@]12C	5.21 µM	2.58 µM	1.33 µM	1 µM	3.95	–	1.41 µM	–	–	–	–	–
CC1=C(O)C(=O)C=C2C1=CC=C1[C@@]2(C)CC[C@@]2(C)[C@@H]3C[C@](C)(C(=O)N4CCN(CCN5CCOCC5)CC4)CC[C@]3(C)CC[C@]12C	16.4 µM	12.3 µM	8.1 µM	13.4 µM	3.5	–	15.2 µM	–	–	–	–	–
